Records with an inconclusive call do not appear. Calls of active or inactive are those of the source.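 How the source made its calls, unless noted: active means inhibition over a set limit, the all-compound mean plus 3 SD, in both replicate runs; inconclusive means over that limit in just one replicate run; inactive means at or under that limit in both runs.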
How the values were obtained:
[1] = OD615 S. cerevisiae growth inhibition, permissive medium, pilot counter-assay, permissive growth control for S. cerevisiae lifespan shortening project (AID 705;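 active means growth inhibition above 25% in both replicates, a cutoff set 3 SD above the mean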); settings: OD615, 24 h, at 10 µM, hits give high values
Method in brief: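 System: S. cerevisiae with engineered DeaD lifespan system / Measured by: absorbance (optical density) at 615 nm / Read-out: reduction in yeast growth (OD615) / Times: 4 h cell pre-growth, 24 h exposure at 30 °C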

[2] = Restrictive medium S. cerevisiae growth inhibition, OD615, pilot screen of yeast lifespan reduction project, restrictive growth control (AID 706;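 active means growth inhibition above a set limit, 3 SD over mean compound inhibition, in both replicates, cut at about 43% in these data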;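 further: modified DeaD lifespan yeast strain shifted to restrictive glucose medium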); settings: OD615, 48 h, at 10 µM, hits give high values
Method in brief: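 System: Engineered S. cerevisiae DeaD strain | Buffer or medium: Glucose-based CSMM-D restrictive medium | Schedule: 4 h pre-incubation, 48 h exposure at 30 °C | Technique: Optical density at 615 nm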

[3] = growth suppression of beta-catenin knockout HCT116, pilot screen, human colon tumor cells (AID 823;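 active means cell viability at or below a set limit in both duplicate runs, the limit being the all-compound median minus 4 SD, cut at about 23% in these data, passing the limit was not always enough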;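 further: 0% = wells killed by 20 µM Hyamine and 100% = untreated DMSO cell wells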); settings: CellTiter-Glo, 60 h, at 10 µM, hits give low values
[4] = growth suppression of PTEN-deleted HCT116, pilot screen, cell-based, HCT116 clonal line, CellTiter-Glo (AID 824;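 active means viability at or below 27.92% in each of two runs, the all-compound median minus 4 SD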;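 further: 0% = 20 µM Hyamine control and 100% = vehicle cell control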); settings: 60 h, at 10 µM, hits give low values
[5] = inhibitors of the yeast RAM network, pilot screen, dse1pr::URA3 reporter, 5-FOA selection (AID 869);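 further: 0% = DMSO wells with no growth and 100% = 10 µM 1-NA-PP1 with full growth; RAM network block rescues cells from 5-FOA so hits raise OD615 growth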; settings: S. cerevisiae dse1pr::URA3 5-FOA growth, OD615, 2 d; at 10 µM; hits give high values; strain carries analog-sensitive mutant Cbk1 kinase
[6] = RAM signaling pathway blockade in yeast – S. cerevisiae, Pdr1DBD-CYC8 efflux-inhibited sensitized strain, primary screen (AID 1298;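 active means RAM network inhibition above 8.4% in each of two replicates, 3 SD over the compound average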;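 further: 0% = DMSO untreated cells without growth and 100% = 10 µM 1-NA-PP1 full growth; higher means more yeast growth rescued from 5-FOA killing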); settings: S. cerevisiae cbk1-as DSE1-URA3 strain, 5-FOA growth OD615, 2 d; at 50 µM; hits give high values
[7] = viability gain of MRP-1-high H69AR cells under doxorubicin, pilot screen, MRP-1 activator project, CellTiter-Glo, duplicate (AID 807;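 active means viability increase at or above a cutoff of the median across tested compounds plus 3 SD, cut at about 8.5% in these data, passing the limit was not always enough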;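 further: compound pretreatment 18-22 h then 72 h combined with doxorubicin; 0% = doxorubicin alone and 100% = vehicle without doxorubicin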); settings: H69AR viability with doxorubicin, CellTiter-Glo luminescence; at 10 µM; hits give high values

Cc1ccc(N2C(=O)Nc3ccc(Br)cc3C2(O)C(=O)NCCCN(C)C)cc1C (stereo not drawn)
inactive: growth inhibition [1] -7.06% | growth inhibition [2] -9.65% | viability [3] 91.7% | viability [4] 98.7% | inhibition [5] 0.615% | RAM network inhibition [6] 3.58%

Cc1ccc(OCC(=O)Nc2cc(-c3nn4c(C)nnc4s3)ccc2C)cc1
inactive: growth inhibition [1] 0.12% | viability increase [7] -4.09% | viability [3] 93.7% | viability [4] 88% | inhibition [5] 3.09% | RAM network inhibition [6] 10.7%

Oc1c(C(c2cccs2)N2CCN(c3cccc(Cl)c3)CC2)sc2ncnn12 (stereo not drawn)
inactive: growth inhibition [1] -8.2% | growth inhibition [2] 5.16% | viability [3] 88.1% | viability [4] 90.5% | inhibition [5] 1.94% | RAM network inhibition [6] 3.42%

CC(=O)NC(=S)c1c(N)n(Cc2ccccc2)c(=O)n(C)c1=O
inactive: growth inhibition [1] 19.2% | viability increase [7] -3.97% | viability [3] 84.6% | viability [4] 80% | inhibition [5] 0.92% | RAM network inhibition [6] 4.62%

CCOC(=O)/C=C1\SCC(=O)N1CCOc1cccc(Br)c1
inactive: growth inhibition [1] -18.6% | growth inhibition [2] -29.1% | viability [3] 85.5% | viability [4] 80.4% | inhibition [5] 2.75% | RAM network inhibition [6] 3.37%

Cn1c(=O)[nH]c(=O)c2c1nc(SCC(=O)Nc1ccccc1)n2Cc1ccccc1
inactive: growth inhibition [1] -4.58% | growth inhibition [2] 0.385% | viability [3] 92% | viability [4] 94.6% | inhibition [5] 0.935% | RAM network inhibition [6] 2.08%

O=C(CSCc1ccc(Cl)cc1)NCC1CCCO1 (stereo not drawn)
inactive: growth inhibition [1] -7.79% | growth inhibition [2] -2.08% | viability [3] 102% | viability [4] 101% | inhibition [5] 1.34% | RAM network inhibition [6] 3.99%

Cc1noc(/C=C/N(C)C)c1S(=O)(=O)N1CCCC(C(=O)NCc2ccco2)C1 (stereo not drawn)
inactive: growth inhibition [1] 4.93% | growth inhibition [2] -2.94% | viability [3] 97.6% | viability [4] 92.1% | inhibition [5] 0.86% | RAM network inhibition [6] 4.7%

COc1ccc(Br)cc1C1CC(=O)N2CN(C)CSC2=C1C#N (stereo not drawn)
inactive: growth inhibition [1] 4.76% | viability increase [7] -4.75% | viability [3] 81.6% | viability [4] 78.3% | inhibition [5] 0.03% | RAM network inhibition [6] 1.82%

Cc1noc(/C=C/N(C)C)c1S(=O)(=O)N1CCCC(C(=O)Nc2ccc3c(c2)OCO3)C1 (stereo not drawn)
inactive: growth inhibition [1] -1.3% | growth inhibition [2] -0.88% | viability [3] 89.1% | viability [4] 89.7% | inhibition [5] 2.2% | RAM network inhibition [6] 7.17%

Cc1cccc(-n2ncc3c(N4CC(C)CC(C)C4)ncnc32)c1 (stereo not drawn)
inactive: growth inhibition [1] -1.33% | growth inhibition [2] -3.92% | viability [3] 59.9% | viability [4] 78.1% | inhibition [5] 1.74% | RAM network inhibition [6] 6.19%

COc1ccc(S(=O)(=O)N2CCN(c3ccc4nnc(-c5ccc(F)cc5)n4n3)CC2)cc1
inactive: growth inhibition [1] 16.1% | viability increase [7] -6.07% | viability [3] 46.4% | viability [4] 38.6% | inhibition [5] 1.78% | RAM network inhibition [6] 1.48%

CCc1ccc(NC(=O)Cn2c(=O)oc3cc(S(=O)(=O)N4CCOCC4)ccc32)cc1
inactive: growth inhibition [1] -11% | growth inhibition [2] -13.3% | viability [3] 99.8% | viability [4] 89.2% | inhibition [5] 1.83% | RAM network inhibition [6] 8.19%

CN(c1ccccc1)S(=O)(=O)c1ccc(C(=O)Nc2nccs2)cc1
inactive: growth inhibition [1] -17.4% | growth inhibition [2] -19.6% | viability [3] 84.8% | viability [4] 83.3% | inhibition [5] 3.73% | RAM network inhibition [6] 4.85%

CN(C)S(=O)(=O)c1ccc(S(=O)(=O)N2CCN(CCC#N)CC2)cc1
inactive: growth inhibition [1] -0.96% | growth inhibition [2] 2.05% | viability [3] 102% | viability [4] 101% | inhibition [5] 0.005% | RAM network inhibition [6] -1.81%

Cc1cccc(C2CC(c3ccccc3)Nc3ncnn32)c1 (stereo not drawn)
inactive: growth inhibition [1] 3.16% | growth inhibition [2] 13.8% | viability [3] 91.9% | viability [4] 93.8% | inhibition [5] 1.7% | RAM network inhibition [6] 0.37%

COc1ccccc1C1CC(c2ccc(Cl)cc2Cl)Nc2nc(N)nn21 (stereo not drawn)
inactive: growth inhibition [1] -5.97% | growth inhibition [2] 25.2% | viability [3] 86.1% | viability [4] 85% | inhibition [5] 1.62% | RAM network inhibition [6] 7.09%

O=C(CSc1nnc(-c2ccccn2)n1Cc1ccco1)c1ccccc1
inactive: growth inhibition [1] 0.135% | viability increase [7] -3.34% | viability [3] 98.1% | viability [4] 95.2% | inhibition [5] 0.485% | RAM network inhibition [6] 7.41%

CCc1nnc(NC(=O)c2ccc(S(=O)(=O)N(CC)CC)cc2)s1
inactive: growth inhibition [1] -7.41% | growth inhibition [2] -3.27% | viability [3] 104% | viability [4] 90.9% | inhibition [5] 1.52% | RAM network inhibition [6] -0.37%

O=C(CSc1ccc2nnc(-c3ccc(Cl)cc3)n2n1)N1CCCC1
inactive: growth inhibition [1] -1.01% | viability increase [7] -3.12% | viability [3] 86.3% | viability [4] 93.1% | inhibition [5] 1.32% | RAM network inhibition [6] 4.24%

O=C(O)c1cc2c(s1)-c1ccccc1OC2
inactive: growth inhibition [1] 6.14% | viability increase [7] -4.32% | viability [3] 96.9% | viability [4] 98.7% | inhibition [5] 0.165% | RAM network inhibition [6] -2.9%

O=C1Cc2ccccc2C(=O)N1CCc1ccccc1
active: growth inhibition [2] 66%
inactive: growth inhibition [1] 12.3% | viability [3] 97.2% | viability [4] 92.8% | inhibition [5] 1.75% | RAM network inhibition [6] 2.61%

Cc1cccc(N2CCN(C(=O)c3cc4c(=O)n(C)c5ccccc5c4n3C)CC2)c1C
inactive: growth inhibition [1] -7.02% | growth inhibition [2] -6.91% | viability [3] 61.1% | viability [4] 65.5% | inhibition [5] 3.12% | RAM network inhibition [6] 1.49%

CCOc1ccccc1N1CSC2=C(C#N)C(c3c(OC)ccc4ccccc34)CC(=O)N2C1 (stereo not drawn)
inactive: growth inhibition [1] 4.14% | viability increase [7] -6.32% | viability [3] 67.3% | viability [4] 65.5% | inhibition [5] 3.73% | RAM network inhibition [6] 3.99%

O=C1C=C(O)CC(c2ccc(Cl)cc2)C1 (stereo not drawn)
inactive: growth inhibition [1] -2.77% | growth inhibition [2] 0.79% | viability [4] 103% | inhibition [5] -0.37% | RAM network inhibition [6] 8.23%

COC(=O)Cn1c(=NC(=O)CSC(C)=O)sc2ccccc21
inactive: growth inhibition [1] 4.79% | viability increase [7] -1.9% | viability [3] 98.5% | viability [4] 101% | inhibition [5] 2.89% | RAM network inhibition [6] 5.91%

COc1ccc(Cl)cc1N1C(=O)C2CCCN2C1c1ccc(F)c(F)c1 (stereo not drawn)
inactive: growth inhibition [1] -5.22% | growth inhibition [2] -6.92% | viability [3] 98.1% | viability [4] 92.7% | inhibition [5] 1.33% | RAM network inhibition [6] 6.15%

CCOc1ccc2nc3ccc4[nH]onc4c3c2c1
inactive: growth inhibition [1] 0.485% | growth inhibition [2] 1.57% | viability [3] 74.8% | viability [4] 66.5% | inhibition [5] 2.8% | RAM network inhibition [6] 6.1%

Cc1ccc(/C=c2/sc3nnc(-c4ccccc4Cl)n3c2=O)o1
inactive: growth inhibition [1] -7.07% | viability increase [7] -5% | viability [3] 90.9% | viability [4] 93% | inhibition [5] 0.785% | RAM network inhibition [6] 3.46%

Cc1ccc(Cl)cc1N1CCN(C(=O)c2cc3c(=O)n(C)c4ccccc4c3n2C)CC1
inactive: growth inhibition [1] -2.52% | growth inhibition [2] 9.03% | inhibition [5] 1.74% | RAM network inhibition [6] 2.44%
active: viability [3] 20.4% | viability [4] 23.5%

COc1cc(C(c2sc3ncnn3c2O)N2CCN(c3ccccc3F)CC2)cc(OC)c1OC (stereo not drawn)
inactive: growth inhibition [1] 1.67% | growth inhibition [2] -0.84% | viability [3] 103% | viability [4] 105% | inhibition [5] 2.5% | RAM network inhibition [6] 5.34%

CCN(CC)C1CC(=O)N(c2cccc(C)c2)C1=O (stereo not drawn)
inactive: growth inhibition [1] 20% | viability increase [7] -1.11% | viability [3] 105% | viability [4] 101% | inhibition [5] 2.06% | RAM network inhibition [6] -0.69%

CCCCc1ccc(-c2nc(-c3ccncc3)no2)cc1
inactive: growth inhibition [1] -16.1% | growth inhibition [2] -3.25% | viability [3] 65.8% | viability [4] 75.9% | inhibition [5] 3.17% | RAM network inhibition [6] 3.23%

COc1ccc(-n2c(Cc3cc(=O)[nH]c(=O)[nH]3)nnc2SCC(=O)N2CCC(C)CC2)cc1
inactive: growth inhibition [1] -11.5% | growth inhibition [2] 4.4% | viability [3] 98.2% | viability [4] 96.9% | inhibition [5] 2.92% | RAM network inhibition [6] 0.47%

Cc1onc(-c2ccccc2)c1C(=O)Nc1nnc(N(C)Cc2ccccc2)s1
inactive: growth inhibition [1] -12.4% | growth inhibition [2] -20.5% | viability [3] 89.8% | viability [4] 88.8% | inhibition [5] 1.02% | RAM network inhibition [6] 9.12%

CCOCCn1c(-c2ccc(OC)cc2)nc2ccccc21
inactive: growth inhibition [1] -16.9% | growth inhibition [2] -10.7% | viability [3] 93.6% | viability [4] 82.8% | inhibition [5] 1.63% | RAM network inhibition [6] 5.07%

COc1ccccc1CNC(=O)CN1CCN(Cc2ccc(Cl)cc2)C1=O
inactive: growth inhibition [1] 7.3% | growth inhibition [2] 10.3% | viability [3] 98.3% | viability [4] 92.5% | inhibition [5] 1.5% | RAM network inhibition [6] 0.67%

COc1cc(C2CC(=O)N3CN(Cc4ccco4)CSC3=C2C#N)ccc1OCc1ccccc1 (stereo not drawn)
inactive: growth inhibition [1] 7.01% | viability increase [7] -5.42% | viability [3] 77.8% | viability [4] 83.5% | inhibition [5] 1.65% | RAM network inhibition [6] 2.55%

CCOC(=O)c1ccc(NC(=O)CSc2nc3c(c(=O)n2CC)SC(C)C3)cc1 (stereo not drawn)
inactive: growth inhibition [2] -18.3% | viability increase [7] -3.44% | viability [3] 84% | viability [4] 80.8% | inhibition [5] 0.12% | RAM network inhibition [6] 3.13%

Source: PubChem BioAssay
